# Legend:
# Staphylococcus aureus [1] = experiment: Antibacterial activity against methicillin-resistant Staphylococcus aureus isolate 11 incubated overnight by agar dilution method; format: functional
# Summary of the method: (§1)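 MIC by agar dilution. Strains were grown overnight in LB broth and diluted, then about 10^4 CFU (2 μL spots) were spotted onto LB agar plates containing test compound at 0.5 to 8 μg mL−1 agar. Plates were incubated overnight at 37 °C and inspected for growth. Clinical MSSA and MRSA isolates came from local hospitals.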
# Staphylococcus aureus [2] = experiment: Antibacterial activity against Staphylococcus aureus ATCC 29213 incubated overnight by agar dilution method; format: functional; summary of the method: as §1
# Staphylococcus aureus [3] = experiment: Antibacterial activity against methicillin-sensitive Staphylococcus aureus isolate 1 incubated overnight by agar dilution method; format: functional; summary of the method: as §1
# Staphylococcus aureus [4] = experiment: Antibacterial activity against methicillin-sensitive Staphylococcus aureus isolate 2 incubated overnight by agar dilution method; format: functional; summary of the method: as §1
# Staphylococcus aureus [5] = experiment: Antibacterial activity against methicillin-sensitive Staphylococcus aureus isolate 3 incubated overnight by agar dilution method; format: functional; summary of the method: as §1
# Staphylococcus aureus [6] = experiment: Antibacterial activity against methicillin-sensitive Staphylococcus aureus isolate 4 incubated overnight by agar dilution method; format: functional; summary of the method: as §1
# Staphylococcus aureus [7] = experiment: Antibacterial activity against methicillin-resistant Staphylococcus aureus isolate 5 incubated overnight by agar dilution method; format: functional; summary of the method: as §1
# Staphylococcus aureus [8] = experiment: Antibacterial activity against methicillin-resistant Staphylococcus aureus isolate 6 incubated overnight by agar dilution method; format: functional; summary of the method: as §1
# Staphylococcus aureus [9] = experiment: Antibacterial activity against methicillin-resistant Staphylococcus aureus isolate 7 incubated overnight by agar dilution method; format: functional; summary of the method: as §1
# Staphylococcus aureus [10] = experiment: Antibacterial activity against methicillin-resistant Staphylococcus aureus isolate 8 incubated overnight by agar dilution method; format: functional; summary of the method: as §1
# Staphylococcus aureus [11] = experiment: Antibacterial activity against methicillin-resistant Staphylococcus aureus isolate 9 incubated overnight by agar dilution method; format: functional; summary of the method: as §1
# Staphylococcus aureus [12] = experiment: Antibacterial activity against methicillin-resistant Staphylococcus aureus isolate 10 incubated overnight by agar dilution method; format: functional; summary of the method: as §1
# [13] = Stability of the compound in PBS at pH 5.8 at 0.1 mg/ml after 16 hrs by HPLC analysis; format: physicochemical; settings: buffer, pH 5.8, 16 h
# Summary of the method: (§2)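 Compound at 0.1 mg mL−1 dissolved in 1 mM PBS at the stated pH. Held at 37 °C for 16 h. Remaining compound and retro-Michael reversion products analysed by HPLC.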
# [14] = Stability of the compound in PBS at pH 7.1 at 0.1 mg/ml after 16 hrs by HPLC analysis; format: physicochemical; settings: buffer, pH 7.1, 16 h; summary of the method: as §2
SMILES,MIC (Staphylococcus aureus [1]) [µg/mL],MIC (Staphylococcus aureus [2]) [µg/mL],MIC (Staphylococcus aureus [3]) [µg/mL],MIC (Staphylococcus aureus [4]) [µg/mL],MIC (Staphylococcus aureus [5]) [µg/mL],MIC (Staphylococcus aureus [6]) [µg/mL],MIC (Staphylococcus aureus [7]) [µg/mL],MIC (Staphylococcus aureus [8]) [µg/mL],MIC (Staphylococcus aureus [9]) [µg/mL],MIC (Staphylococcus aureus [10]) [µg/mL],MIC (Staphylococcus aureus [11]) [µg/mL],MIC (Staphylococcus aureus [12]) [µg/mL],Stability [13],Stability [14]
CCS[C@H]1CC(=O)[C@@](C)(CCC(=O)Nc2c(O)ccc(C(=O)O)c2O)[C@@H]2[C@@H]3C[C@H]4C[C@]12C[C@]4(C)O3,1,0.5,0.5,0.5,1,1,1,2,1,1,1,1,Stable,Stable
"C=C1C[C@@]23CCC1C[C@@H]2[C@](C)(CCC(=O)Nc1c(O)ccc(C(=O)O)c1O)C(=O)C[C@@H]3SC(C)=O (single isomer, unassigned)",4,4,1,1,1,1,2,2,2,2,2,2,Stable,Stable
COc1ccc(C(=O)S[C@H]2CC(=O)[C@@](C)(CCC(=O)Nc3c(O)ccc(C(=O)O)c3O)[C@@H]3[C@@H]4C[C@H]5C[C@]23C[C@]5(C)O4)cc1,2,1,1,1,1,1,2,1,2,1,1,1,Stable,Stable
C[C@]12C[C@]34C[C@@H]1C[C@H](O2)[C@H]3[C@](C)(CCC(=O)Nc1c(O)ccc(C(=O)O)c1O)C(=O)C[C@@H]4SC(=O)c1ccccc1,2,1,1,1,1,1,2,1,2,1,1,1,Stable,Stable
Cc1ccc(S[C@H]2CC(=O)[C@@](C)(CCC(=O)Nc3c(O)ccc(C(=O)O)c3O)[C@@H]3[C@@H]4C[C@H]5C[C@]23C[C@]5(C)O4)cc1,2,4,2,2,2,2,4,2,4,2,2,2,–,–
C[C@]12C[C@]34C[C@@H]1C[C@H](O2)[C@H]3[C@](C)(CCC(=O)Nc1c(O)ccc(C(=O)O)c1O)C(=O)C[C@@H]4SC(=O)c1ccc(F)cc1,2,1,1,1,1,1,2,1,1,2,1,1,–,–
C[C@]12C[C@]34C[C@@H]1C[C@H](O2)[C@H]3[C@](C)(CCC(=O)Nc1c(O)ccc(C(=O)O)c1O)C(=O)C[C@@H]4SC(=O)c1ccc(Br)cc1,2,1,1,1,1,1,2,1,1,1,1,1,–,–

# From ChEMBL document CHEMBL4138284, “Biomimetic Stereoselective Sulfa-Michael Addition Leads to Platensimycin and Platencin Sulfur Analogues against Methicillin-Resistant Staphylococcus aureus” (J Nat Prod, 2018)
